The target in assay [1] is T1, Aminopeptidase N (Sus scrofa, UniProt P15145).
T1 sequence (P15145 whole entry): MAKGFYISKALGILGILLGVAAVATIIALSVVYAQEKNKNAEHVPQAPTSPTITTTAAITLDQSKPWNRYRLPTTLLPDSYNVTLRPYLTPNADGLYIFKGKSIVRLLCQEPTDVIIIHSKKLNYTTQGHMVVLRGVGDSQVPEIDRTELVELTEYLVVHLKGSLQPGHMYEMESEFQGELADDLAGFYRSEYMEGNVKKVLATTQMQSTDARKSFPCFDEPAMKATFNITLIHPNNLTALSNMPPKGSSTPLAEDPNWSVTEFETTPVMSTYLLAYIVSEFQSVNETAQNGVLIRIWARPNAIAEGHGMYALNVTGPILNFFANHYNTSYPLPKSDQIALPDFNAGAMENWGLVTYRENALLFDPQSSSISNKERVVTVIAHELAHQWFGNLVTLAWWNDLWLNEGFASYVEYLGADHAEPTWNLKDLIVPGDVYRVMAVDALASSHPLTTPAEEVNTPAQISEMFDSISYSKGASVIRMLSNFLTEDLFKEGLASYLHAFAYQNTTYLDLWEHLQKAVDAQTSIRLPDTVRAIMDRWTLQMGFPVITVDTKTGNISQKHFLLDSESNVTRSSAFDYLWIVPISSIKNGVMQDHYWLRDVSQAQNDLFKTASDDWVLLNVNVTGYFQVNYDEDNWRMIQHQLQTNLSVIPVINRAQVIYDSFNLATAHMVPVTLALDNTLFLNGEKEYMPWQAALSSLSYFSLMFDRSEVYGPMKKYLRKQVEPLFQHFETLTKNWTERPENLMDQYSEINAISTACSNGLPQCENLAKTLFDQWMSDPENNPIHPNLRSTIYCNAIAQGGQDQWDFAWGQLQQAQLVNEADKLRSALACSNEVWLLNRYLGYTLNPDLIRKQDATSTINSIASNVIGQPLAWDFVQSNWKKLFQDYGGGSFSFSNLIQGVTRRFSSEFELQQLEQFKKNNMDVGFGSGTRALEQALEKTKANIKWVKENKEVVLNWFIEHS
In words: Inhibition of porcine kidney microsome APN assessed as L-Leu-p-nitroanilide hydrolysis. In short, it runs like this:
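Porcine kidney microsomal aminopeptidase, 4 mg/ml final, in PBS pH 7.2 at 37 °C. Inhibitor solutions made in assay buffer and adjusted to pH 7.5, preincubated with enzyme 30 min at room temperature.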

Assay [2] has as its target 72 kDa type IV collagenase (Homo sapiens, UniProt P08253). Description: Inhibition of MMP2. In short, it runs like this:
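Gelatinase A (MMP-2) with synthetic substrate and inhibitor in sodium borate (50 mmol/l, pH 8.5), incubated 30 min at 37 °C. Then 0.03% TNBS added for a further 20 min and absorbance read at 450 nm.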

Assay [3] has as its system HL-60. In words: Antiproliferative activity against human HL60 cells after 48 hrs by MTT assay. The class given is functional, cell-based. The conditions noted are these: HL-60, 48 h. In short, it runs like this: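 HL-60 cells kept in RPMI1640 with 10% FBS at 37 °C, 5% CO2. Seeded 10,000 cells per well, grown 4 h, then exposed to 1600, 800, 400, 200 or 100 µg/ml for 48 h. Added 0.5% MTT, incubated 4 h, dissolved formazan in DMSO and read OD at 570 nm. Mean and SE of five independent experiments.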

Here are results for 30 compounds from ChEMBL document CHEMBL1152631, “Design, synthesis, and preliminary studies of the activity of novel derivatives of N-cinnamoyl-L-aspartic acid as inhibitors of aminopeptidase N/CD13” (Bioorg Med Chem, 2009).

Bounds are passed on as bounds.

Sequence of 72 kDa type IV collagenase (P08253 whole entry): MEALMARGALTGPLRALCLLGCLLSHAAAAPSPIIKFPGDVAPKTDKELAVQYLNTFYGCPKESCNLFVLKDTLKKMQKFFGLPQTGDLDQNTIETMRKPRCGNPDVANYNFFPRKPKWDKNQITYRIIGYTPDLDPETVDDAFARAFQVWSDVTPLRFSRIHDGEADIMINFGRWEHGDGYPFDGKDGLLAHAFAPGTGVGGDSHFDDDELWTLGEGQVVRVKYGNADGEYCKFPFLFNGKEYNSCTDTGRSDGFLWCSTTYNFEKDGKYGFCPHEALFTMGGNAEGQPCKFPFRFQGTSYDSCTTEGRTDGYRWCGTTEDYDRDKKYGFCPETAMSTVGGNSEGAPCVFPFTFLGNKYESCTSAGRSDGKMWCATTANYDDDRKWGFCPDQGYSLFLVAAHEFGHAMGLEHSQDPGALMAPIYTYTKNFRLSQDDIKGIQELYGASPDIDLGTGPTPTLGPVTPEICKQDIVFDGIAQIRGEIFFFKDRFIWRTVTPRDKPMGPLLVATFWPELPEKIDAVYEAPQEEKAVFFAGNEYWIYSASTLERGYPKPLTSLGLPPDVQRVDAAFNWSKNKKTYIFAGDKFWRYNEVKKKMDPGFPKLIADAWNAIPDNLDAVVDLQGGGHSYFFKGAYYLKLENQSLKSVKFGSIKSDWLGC

In the case of `CCCNC(=O)C[C@@H](NC(=O)/C=C/c1ccccc1)C(=O)NO`, the values for the 50% inhibitory concentration (IC50) in assay [1] and in assay [2] were 36 µM and 131 µM, respectively.
Turning to `O=C(/C=C/c1ccccc1)N[C@H](CC(=O)Nc1ccc([N+](=O)[O-])cc1)C(=O)NO`, the IC50 in assay [1] amounted to 189 µM.
Consider `O=C(/C=C/c1ccccc1)N[C@H](CC(=O)Nc1cccc(Cl)c1)C(=O)O`, for which the IC50 in assay [1] was 719 µM.
Consider `O=C(/C=C/c1ccccc1)N[C@H](CC(=O)Nc1cccc2ccccc12)C(=O)NO`, for which the IC50 in assay [1] is 2050 µM.
Same read-out and setting: as for `O=C(/C=C/c1ccccc1)N[C@H](CC(=O)Nc1ccc(Cl)cc1)C(=O)O`, the figure is 349 µM; as for `O=C(/C=C/c1ccccc1)N[C@H](CC(=O)Nc1ccccc1Cl)C(=O)O`, 263 µM.
The same measure, in the same setting: as for `CC(C)NC(=O)C[C@@H](NC(=O)/C=C/c1ccccc1)C(=O)NO`, the figure is 65.9 µM.
For `CCCCCCCCCCCCNC(=O)C[C@@H](NC(=O)/C=C/c1ccccc1)C(=O)NO`, the IC50 in assay [1] is 438 µM; in assay [2], more than 1000 µM.
As for `CCCCCCCCNC(=O)C[C@@H](NC(=O)/C=C/c1ccccc1)C(=O)NO`, in assay [1], the 50% inhibitory concentration (IC50) came to 18.5 µM.
Regarding `O=C(/C=C/c1ccccc1)N[C@H](CC(=O)Nc1ccccc1)C(=O)NO`, the IC50 in assay [1] is 115 µM.
As for `O=C(/C=C/c1ccccc1)N[C@H](CC(=O)Nc1cccc([N+](=O)[O-])c1)C(=O)NO`, the half-maximal inhibitory concentration (IC50) is 1440 µM in assay [1] and more than 1000 µM in assay [2].
Regarding `CCCCCCCCCCCCNC(=O)C[C@@H](NC(=O)/C=C/c1ccccc1)C(=O)O`, in assay [1], the IC50 turned out to be 962 µM.
Regarding `O=C(/C=C/c1ccccc1)N[C@H](CC(=O)NCc1ccccc1)C(=O)NO`, in assay [1], the concentration for half-maximal inhibition (IC50) came to 65.1 µM.
Still for that read-out and setting: as for `CCCCCNC(=O)C[C@@H](NC(=O)/C=C/c1ccccc1)C(=O)O`, the figure is 204 µM.
Consider `CCCCCCNC(=O)C[C@@H](NC(=O)/C=C/c1ccccc1)C(=O)NO`, for which the IC50 worked out at 18.1 µM in assay [1] and 179 µM in assay [2].
The corresponding values for `O=C(/C=C/c1ccccc1)N[C@H](CC(=O)Nc1ccccc1Cl)C(=O)NO` are 86.6 µM and more than 1000 µM.
`O=C(/C=C/c1ccccc1)N[C@H](CC(=O)Nc1cccc(Cl)c1)C(=O)NO`: the half-maximal inhibitory concentration (IC50) in assay [1] was 1210 µM; in assay [2] it was more than 1000 µM.
As to `CC(C)NC(=O)C[C@@H](NC(=O)/C=C/c1ccccc1)C(=O)O`, the IC50 in assay [1] turned out to be 2200 µM.
Regarding `CCCCNC(=O)C[C@@H](NC(=O)/C=C/c1ccccc1)C(=O)O`, the concentration for half-maximal inhibition (IC50) in assay [1] is 190 µM.
Take `O=C(/C=C/c1ccccc1)N[C@H](CC(=O)Nc1ccc(Cl)cc1)C(=O)NO`: the results for the IC50 in assay [1] and in assay [2] were 192 µM and 197 µM, respectively.
The corresponding values for `O=C(/C=C/c1ccccc1)N[C@H](CC(=O)Nc1cccc([N+](=O)[O-])c1)C(=O)O` are 1780 µM and more than 1000 µM.
Consider `O=C(/C=C/c1ccccc1)N[C@H](CC(=O)Nc1ccc([N+](=O)[O-])cc1)C(=O)O`, for which, in assay [1], the half-inhibitory concentration (IC50) was 273 µM.
Consider `CCCCNC(=O)C[C@@H](NC(=O)/C=C/c1ccccc1)C(=O)NO`, for which the values for the concentration for half-maximal inhibition (IC50) in assay [1], in assay [2] and in assay [3] were 11.1 µM, 232 µM and 780 µM, respectively.
Take `CCCCCNC(=O)C[C@@H](NC(=O)/C=C/c1ccccc1)C(=O)NO`: the IC50 in assay [1] was determined as 17.4 µM; in assay [2] it was 197 µM.
As to `O=C(/C=C/c1ccccc1)N[C@H](CC(=O)Nc1cccc2ccccc12)C(=O)O`, the IC50 in assay [1] was 739 µM; in assay [2] it was more than 1000 µM.
For `O=C(/C=C/c1ccccc1)N[C@H](CC(=O)NCc1ccccc1)C(=O)O`, the half-inhibitory concentration (IC50) in assay [1] stood at 207 µM.
As to `CCCCCCCCNC(=O)C[C@@H](NC(=O)/C=C/c1ccccc1)C(=O)O`, the results for the half-maximal inhibitory concentration (IC50) in assay [1] and in assay [2] were 232 µM and more than 1000 µM, respectively.
On to `O=C(/C=C/c1ccccc1)N[C@H](CC(=O)Nc1ccccc1)C(=O)O`, for which the IC50 in assay [1] is 232 µM; in assay [2] it was more than 1000 µM.
Turning to `CCCNC(=O)C[C@@H](NC(=O)/C=C/c1ccccc1)C(=O)O`, the IC50 in assay [1] is 9110 µM.
With `CC(C)C[C@H](NC(=O)[C@@H](O)[C@H](N)Cc1ccccc1)C(=O)O` [UBENIMEX], inhibition in assay [3] was half-maximal at 920 µM (IC50).
